Laboratory results published in ChEMBL document CHEMBL1255169, “Synthesis, structure-affinity relationships, and radiolabeling of selective high-affinity 5-HT4 receptor ligands as prospective imaging probes for positron emission tomography” (J Med Chem, 2010).

Tests used:
[1] = target: 5-hydroxytryptamine receptor 1D (Homo sapiens, UniProt P28221); test: Binding affinity to human 5-HT1D receptor
[2] = target: 5-hydroxytryptamine receptor 4 (Cavia porcellus, UniProt O70528); test: Displacement of [3H]GR113808 from 5HT4 receptor in guinea pig striatal membranes; assay type: cell membranes, Striatum, Membrane
Sequence of 5-hydroxytryptamine receptor 4 (O70528 whole entry): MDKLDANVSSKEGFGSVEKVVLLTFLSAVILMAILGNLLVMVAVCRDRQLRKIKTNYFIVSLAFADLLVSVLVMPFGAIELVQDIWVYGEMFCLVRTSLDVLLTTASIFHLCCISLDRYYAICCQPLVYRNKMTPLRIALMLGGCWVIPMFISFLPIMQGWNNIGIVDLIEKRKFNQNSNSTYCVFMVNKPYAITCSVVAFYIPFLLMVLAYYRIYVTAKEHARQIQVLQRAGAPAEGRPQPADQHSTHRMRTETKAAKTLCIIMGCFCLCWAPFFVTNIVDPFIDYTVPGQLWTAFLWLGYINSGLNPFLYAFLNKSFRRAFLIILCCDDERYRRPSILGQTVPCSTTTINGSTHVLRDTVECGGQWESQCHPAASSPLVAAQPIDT

[3] = target: T1, Alpha-1A adrenergic receptor (Homo sapiens, UniProt P35348); test: Binding affinity to human adrenergic alpha1A receptor
T1 sequence (P35348 whole entry): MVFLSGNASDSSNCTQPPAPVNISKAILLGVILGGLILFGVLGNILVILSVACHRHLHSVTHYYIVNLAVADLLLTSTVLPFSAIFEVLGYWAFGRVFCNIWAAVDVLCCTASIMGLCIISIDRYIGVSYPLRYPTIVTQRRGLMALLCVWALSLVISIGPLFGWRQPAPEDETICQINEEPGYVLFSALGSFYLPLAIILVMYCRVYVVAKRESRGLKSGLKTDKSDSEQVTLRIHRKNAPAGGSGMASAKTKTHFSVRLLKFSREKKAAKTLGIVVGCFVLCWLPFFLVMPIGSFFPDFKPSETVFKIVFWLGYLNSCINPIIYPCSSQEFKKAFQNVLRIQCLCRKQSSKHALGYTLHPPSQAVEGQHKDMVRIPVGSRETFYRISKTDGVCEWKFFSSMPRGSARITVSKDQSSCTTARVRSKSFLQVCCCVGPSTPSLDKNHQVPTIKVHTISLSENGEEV

[4] = target: Beta-3 adrenergic receptor (Rattus norvegicus, UniProt P26255); test: Binding affinity to rat adrenergic beta3 receptor
[5] = target: Sodium-dependent noradrenaline transporter (Homo sapiens, UniProt P23975); test: Binding affinity to human NET
Sequence of Sodium-dependent noradrenaline transporter (P23975 whole entry): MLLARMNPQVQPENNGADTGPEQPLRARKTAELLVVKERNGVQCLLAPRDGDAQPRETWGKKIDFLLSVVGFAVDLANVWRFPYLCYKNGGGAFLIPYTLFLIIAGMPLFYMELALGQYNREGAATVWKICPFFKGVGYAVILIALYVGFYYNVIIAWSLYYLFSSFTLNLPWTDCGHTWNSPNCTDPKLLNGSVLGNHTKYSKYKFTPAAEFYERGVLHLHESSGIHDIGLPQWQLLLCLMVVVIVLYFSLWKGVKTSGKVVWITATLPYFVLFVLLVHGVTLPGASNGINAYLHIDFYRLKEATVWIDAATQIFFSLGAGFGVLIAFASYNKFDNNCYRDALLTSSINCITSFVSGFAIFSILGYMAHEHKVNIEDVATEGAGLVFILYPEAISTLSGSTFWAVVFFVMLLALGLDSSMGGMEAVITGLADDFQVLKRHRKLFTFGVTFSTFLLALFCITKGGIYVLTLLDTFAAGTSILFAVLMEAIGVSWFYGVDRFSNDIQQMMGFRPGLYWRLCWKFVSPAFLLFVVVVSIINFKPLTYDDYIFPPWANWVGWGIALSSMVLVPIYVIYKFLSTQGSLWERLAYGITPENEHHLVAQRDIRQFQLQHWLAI

[6] = Binding affinity to BZP receptor in rat brain; assay type: tissue-based
[7] = target: T2, Alpha-2C adrenergic receptor (Homo sapiens, UniProt P18825); test: Binding affinity to human adrenergic Alpha-2C receptor
T2 sequence (P18825 whole entry): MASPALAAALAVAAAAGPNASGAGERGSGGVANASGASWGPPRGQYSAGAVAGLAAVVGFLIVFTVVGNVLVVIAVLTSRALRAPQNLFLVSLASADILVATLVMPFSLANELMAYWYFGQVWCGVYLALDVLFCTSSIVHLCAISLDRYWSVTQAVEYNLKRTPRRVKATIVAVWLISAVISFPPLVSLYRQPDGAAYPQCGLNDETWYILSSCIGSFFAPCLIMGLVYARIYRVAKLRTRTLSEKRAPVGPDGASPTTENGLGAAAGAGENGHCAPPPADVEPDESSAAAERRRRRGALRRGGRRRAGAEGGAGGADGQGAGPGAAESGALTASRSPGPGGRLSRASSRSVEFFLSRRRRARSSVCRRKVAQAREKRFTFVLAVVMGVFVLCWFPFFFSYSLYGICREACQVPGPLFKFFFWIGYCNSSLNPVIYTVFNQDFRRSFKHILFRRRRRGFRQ

[8] = target: T3, Alpha-2B adrenergic receptor (Homo sapiens, UniProt P18089); test: Binding affinity to human adrenergic alpha2B receptor
T3 sequence (P18089 whole entry): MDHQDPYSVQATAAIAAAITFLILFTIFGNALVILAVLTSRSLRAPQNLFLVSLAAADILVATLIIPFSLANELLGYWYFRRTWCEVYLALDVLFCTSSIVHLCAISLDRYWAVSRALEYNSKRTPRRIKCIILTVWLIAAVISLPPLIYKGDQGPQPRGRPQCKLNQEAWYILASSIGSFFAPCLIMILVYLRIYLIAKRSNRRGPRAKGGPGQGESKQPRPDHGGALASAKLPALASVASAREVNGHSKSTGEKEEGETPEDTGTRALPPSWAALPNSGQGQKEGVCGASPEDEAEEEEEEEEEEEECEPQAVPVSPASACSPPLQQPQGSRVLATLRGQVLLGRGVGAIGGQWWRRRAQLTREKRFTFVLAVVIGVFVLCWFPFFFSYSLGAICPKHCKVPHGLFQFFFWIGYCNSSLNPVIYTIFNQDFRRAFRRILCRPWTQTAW
Procedure, shortened: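 Radioligand binding run by the NIMH Psychoactive Drug Screening Program as part of a broad receptor and binding-site panel, which included α1A, α1B, α1D and α2A–C subtypes. Affinity is expressed as Ki.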

Histamine H3 receptor = Histamine H3 receptor (Cavia porcellus, UniProt Q9JI35); test: Binding affinity to guinea pig histamine H3 receptor
Sequence of Histamine H3 receptor (Q9JI35 whole entry): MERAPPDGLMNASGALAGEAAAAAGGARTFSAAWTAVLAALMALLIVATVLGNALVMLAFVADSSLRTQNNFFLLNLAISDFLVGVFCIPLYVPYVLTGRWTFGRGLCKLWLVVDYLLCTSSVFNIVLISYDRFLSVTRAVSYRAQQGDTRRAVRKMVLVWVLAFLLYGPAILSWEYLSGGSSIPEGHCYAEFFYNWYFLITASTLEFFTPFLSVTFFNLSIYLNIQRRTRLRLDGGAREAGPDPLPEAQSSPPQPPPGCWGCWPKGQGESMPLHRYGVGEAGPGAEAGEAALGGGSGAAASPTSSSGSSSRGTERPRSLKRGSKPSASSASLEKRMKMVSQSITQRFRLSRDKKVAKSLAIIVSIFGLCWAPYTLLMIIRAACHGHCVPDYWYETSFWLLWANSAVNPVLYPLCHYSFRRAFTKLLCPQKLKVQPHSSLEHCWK

[9] = Binding affinity to rat sigma 2 receptor
[10] = target: Alpha-1D adrenergic receptor (Homo sapiens, UniProt P25100); test: Binding affinity to human adrenergic Alpha-1D receptor
[11] = target: Beta-1 adrenergic receptor (Rattus norvegicus, UniProt P18090); test: Binding affinity to rat adrenergic beta-1 receptor
Sequence of Beta-1 adrenergic receptor (P18090 whole entry): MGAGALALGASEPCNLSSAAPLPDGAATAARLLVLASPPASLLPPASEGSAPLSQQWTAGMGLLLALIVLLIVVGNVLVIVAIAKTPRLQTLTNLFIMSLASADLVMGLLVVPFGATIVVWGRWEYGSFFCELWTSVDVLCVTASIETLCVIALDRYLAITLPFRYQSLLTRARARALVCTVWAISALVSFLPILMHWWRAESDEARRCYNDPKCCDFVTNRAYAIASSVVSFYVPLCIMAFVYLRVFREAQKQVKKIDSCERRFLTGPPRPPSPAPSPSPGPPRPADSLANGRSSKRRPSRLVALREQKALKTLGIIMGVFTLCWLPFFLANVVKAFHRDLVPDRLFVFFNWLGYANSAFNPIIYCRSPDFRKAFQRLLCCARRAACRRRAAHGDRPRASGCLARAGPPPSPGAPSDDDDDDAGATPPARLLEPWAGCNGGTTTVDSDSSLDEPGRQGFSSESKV

Mu-type opioid receptor = Mu-type opioid receptor (Homo sapiens, UniProt P35372); test: Binding affinity to human mu opioid receptor
Sequence of Mu-type opioid receptor (P35372 whole entry): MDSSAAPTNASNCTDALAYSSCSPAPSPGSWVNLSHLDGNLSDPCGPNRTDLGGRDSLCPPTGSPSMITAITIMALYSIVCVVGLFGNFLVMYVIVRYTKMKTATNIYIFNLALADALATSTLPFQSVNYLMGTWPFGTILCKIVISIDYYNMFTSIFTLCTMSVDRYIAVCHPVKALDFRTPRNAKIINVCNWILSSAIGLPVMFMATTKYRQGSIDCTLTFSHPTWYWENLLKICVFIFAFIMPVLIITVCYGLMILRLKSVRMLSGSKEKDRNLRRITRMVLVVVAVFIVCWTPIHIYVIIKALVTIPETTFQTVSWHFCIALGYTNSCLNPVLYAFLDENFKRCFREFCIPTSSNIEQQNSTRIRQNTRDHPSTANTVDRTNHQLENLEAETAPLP

[12] = target: Muscarinic acetylcholine receptor M3 (Homo sapiens, UniProt P20309); test: Binding affinity to human muscarinic M3 receptor
Sequence of Muscarinic acetylcholine receptor M3 (P20309 whole entry): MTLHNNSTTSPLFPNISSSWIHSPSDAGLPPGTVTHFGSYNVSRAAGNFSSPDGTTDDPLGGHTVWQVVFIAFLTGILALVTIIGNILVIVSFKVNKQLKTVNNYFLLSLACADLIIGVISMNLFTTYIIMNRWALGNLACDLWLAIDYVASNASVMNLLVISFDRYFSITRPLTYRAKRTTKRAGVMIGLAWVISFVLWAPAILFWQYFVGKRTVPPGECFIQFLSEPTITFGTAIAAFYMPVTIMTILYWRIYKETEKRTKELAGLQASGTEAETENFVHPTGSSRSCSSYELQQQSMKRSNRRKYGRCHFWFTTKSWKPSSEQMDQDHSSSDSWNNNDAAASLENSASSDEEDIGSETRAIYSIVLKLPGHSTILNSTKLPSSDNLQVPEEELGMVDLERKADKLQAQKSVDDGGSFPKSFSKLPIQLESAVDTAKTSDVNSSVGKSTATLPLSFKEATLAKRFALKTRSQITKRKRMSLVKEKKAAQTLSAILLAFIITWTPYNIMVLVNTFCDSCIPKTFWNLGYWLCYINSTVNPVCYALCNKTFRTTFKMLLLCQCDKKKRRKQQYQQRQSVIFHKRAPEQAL

[13] = target: GABA-A receptor; agonist GABA site; test: Binding affinity to human GABAA receptor; assay type: protein-complex assay
Histamine H1 receptor = Histamine H1 receptor (Cavia porcellus, UniProt P31389); test: Binding affinity to guinea pig histamine H1 receptor
Sequence of Histamine H1 receptor (P31389 whole entry): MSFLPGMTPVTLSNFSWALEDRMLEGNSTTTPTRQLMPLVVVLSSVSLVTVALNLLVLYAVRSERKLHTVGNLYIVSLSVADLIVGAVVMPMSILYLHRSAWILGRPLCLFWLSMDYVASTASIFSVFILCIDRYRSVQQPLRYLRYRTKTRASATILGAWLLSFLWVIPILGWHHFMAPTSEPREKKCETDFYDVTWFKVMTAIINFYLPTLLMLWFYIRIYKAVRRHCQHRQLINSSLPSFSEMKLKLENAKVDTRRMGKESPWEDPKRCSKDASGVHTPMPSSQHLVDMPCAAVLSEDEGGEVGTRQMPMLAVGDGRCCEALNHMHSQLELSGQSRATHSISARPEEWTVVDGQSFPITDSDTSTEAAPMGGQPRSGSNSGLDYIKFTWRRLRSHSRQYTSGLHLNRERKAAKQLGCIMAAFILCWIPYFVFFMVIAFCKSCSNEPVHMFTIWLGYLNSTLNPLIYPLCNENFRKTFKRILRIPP

D(1B) dopamine receptor = D(1B) dopamine receptor (Homo sapiens, UniProt P21918); test: Binding affinity to human dopamine D5 receptor
[14] = target: Muscarinic acetylcholine receptor M5 (Homo sapiens, UniProt P08912); test: Binding affinity to human muscarinic M5 receptor
Sequence of Muscarinic acetylcholine receptor M5 (P08912 whole entry): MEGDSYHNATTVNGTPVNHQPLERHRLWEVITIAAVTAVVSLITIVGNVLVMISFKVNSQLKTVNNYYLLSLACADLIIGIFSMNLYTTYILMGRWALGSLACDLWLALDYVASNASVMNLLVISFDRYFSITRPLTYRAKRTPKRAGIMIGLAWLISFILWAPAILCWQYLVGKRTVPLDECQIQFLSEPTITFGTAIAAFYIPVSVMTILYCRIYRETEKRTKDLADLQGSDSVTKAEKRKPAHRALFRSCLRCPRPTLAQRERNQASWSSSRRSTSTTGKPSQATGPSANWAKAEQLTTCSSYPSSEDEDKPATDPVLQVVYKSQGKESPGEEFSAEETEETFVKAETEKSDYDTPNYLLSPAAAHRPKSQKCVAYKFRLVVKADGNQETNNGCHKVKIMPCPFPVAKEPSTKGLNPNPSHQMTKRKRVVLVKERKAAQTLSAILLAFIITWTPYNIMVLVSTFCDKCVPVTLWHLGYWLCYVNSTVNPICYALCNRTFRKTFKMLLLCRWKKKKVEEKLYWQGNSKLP

[15] = target: 5-hydroxytryptamine receptor 7 (Homo sapiens, UniProt P34969); test: Binding affinity to human 5-HT7 receptor
Sequence of 5-hydroxytryptamine receptor 7 (P34969 whole entry): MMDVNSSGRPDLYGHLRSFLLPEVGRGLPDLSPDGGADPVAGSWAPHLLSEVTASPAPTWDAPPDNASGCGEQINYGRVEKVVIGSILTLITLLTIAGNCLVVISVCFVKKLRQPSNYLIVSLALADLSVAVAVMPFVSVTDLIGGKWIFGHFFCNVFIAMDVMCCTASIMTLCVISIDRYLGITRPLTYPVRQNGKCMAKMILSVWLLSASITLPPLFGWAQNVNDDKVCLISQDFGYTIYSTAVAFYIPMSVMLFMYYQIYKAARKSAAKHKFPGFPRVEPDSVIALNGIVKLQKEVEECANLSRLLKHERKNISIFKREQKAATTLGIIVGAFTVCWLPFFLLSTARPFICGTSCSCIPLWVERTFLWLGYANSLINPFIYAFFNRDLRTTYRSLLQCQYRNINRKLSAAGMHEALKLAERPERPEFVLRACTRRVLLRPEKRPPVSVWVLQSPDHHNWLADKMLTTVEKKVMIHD

[16] = target: Muscarinic acetylcholine receptor M1 (Homo sapiens, UniProt P11229); test: Binding affinity to human muscarinic M1 receptor
[17] = target: Alpha-2A adrenergic receptor (Homo sapiens, UniProt P08913); test: Binding affinity to human adrenergic alpha2A receptor
Histamine H4 receptor = Histamine H4 receptor (Cavia porcellus, UniProt Q91ZY3); test: Binding affinity to guinea pig histamine H4 receptor
[18] = target: Delta-type opioid receptor (Homo sapiens, UniProt P41143); test: Binding affinity to human delta opioid receptor
Sequence of Delta-type opioid receptor (P41143 whole entry): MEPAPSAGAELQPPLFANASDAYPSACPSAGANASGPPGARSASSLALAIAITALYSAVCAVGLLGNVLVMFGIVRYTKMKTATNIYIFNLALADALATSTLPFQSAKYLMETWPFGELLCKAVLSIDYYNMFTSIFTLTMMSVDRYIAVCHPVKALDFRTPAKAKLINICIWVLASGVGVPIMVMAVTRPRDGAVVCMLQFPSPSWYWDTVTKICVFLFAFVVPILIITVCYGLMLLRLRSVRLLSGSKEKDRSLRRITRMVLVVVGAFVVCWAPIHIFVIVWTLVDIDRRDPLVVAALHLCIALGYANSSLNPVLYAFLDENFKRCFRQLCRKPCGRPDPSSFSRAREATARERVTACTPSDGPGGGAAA

| SMILES | Ki [1] | Ki [2] | Ki [3] | Ki [4] | Ki [5] | Ki [6] | Ki [7] | Ki [8] | Ki (Histamine H3 receptor) | Ki [9] | Ki [10] | Ki [11] | Ki (Mu-type opioid receptor) | Ki [12] | Ki [13] | Ki (Histamine H1 receptor) | Ki (D(1B) dopamine receptor) | Ki [14] | Ki [15] | Ki [16] | also measured |
| --- | --- | --- | --- | --- | --- | --- | --- | --- | --- | --- | --- | --- | --- | --- | --- | --- | --- | --- | --- | --- | --- |
| CCCCN1CCC(COC(=O)c2cc(Cl)c(NC)c3c2OCCO3)CC1 | 1300 nM | 0.577 nM | 522 nM | > 10000 nM | 3230 nM | > 10000 nM | 556 nM | 671 nM | > 10000 nM | 8 nM | 2280 nM | > 10000 nM | > 10000 nM | 823 nM | > 10000 nM | 2730 nM | 972 nM | 972 nM | 5700 nM | > 10000 nM | Ki [17]: 2240 nM; Ki (Histamine H4 receptor): > 10000 nM; Ki [18]: > 10000 nM |
| CCCCN1CCC(COC(=O)c2ccc(N)c(OC)c2)CC1 | 5690 nM | 0.738 nM | > 10000 nM | > 10000 nM | > 10000 nM | > 10000 nM | 989 nM | > 10000 nM | 1650 nM | 148 nM | > 10000 nM | 4410 nM | > 10000 nM | 1100 nM | > 10000 nM | > 10000 nM | > 10000 nM | 4060 nM | > 10000 nM | > 10000 nM | Ki [17]: > 10000 nM; Ki (Histamine H4 receptor): > 10000 nM; Ki [18]: > 10000 nM |
